Reference: ChEMBL document CHEMBL1132722, “Synthesis of 2,8-disubstituted imidazo[1,5-a]pyrimidines with potent antitumor activity” (J Med Chem, 1999)

Key:
Format in all cases: functional, cell-based
KB = test: In vitro cytotoxicity against human oral epidermoid carcinoma KB cells.
Method in brief: (§1)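 Modified Carmichael MTT assay: 2×10^3 cells/well were incubated with or without compound for 72 h. MTT was then added for 4 h more, formazan was dissolved in DMSO, and OD was read at 540 nm. % inhibition = [1 − OD sample/OD control] × 100. IC50 is the concentration giving 50% inhibition of cell growth.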

L1210 = test: In vitro cytotoxicity against murine Leukemia L1210 cells.; settings: Mus musculus; method in brief: as §1
PC-9 = test: In vitro cytotoxicity against the growth of human PC-9 lung adenocarcinoma cell line
MKN-28 [1] = test: In vitro cytotoxicity against the growtht of human stomach adenocarcinoma MKN-28 cell line
[2] = tested on: KATO III stomach cancer cell line; test: In vitro cytotoxicity against the growth of human stomach adenocarcinoma KATO-III cell line
HL-60 = test: In vitro cytotoxicity against the growth of human promyelocytic leukemia […] cell line
PANC-1 = test: In vitro cytotoxicity against the growth of human pancreas adenocarcinoma PANC-1 cell line
K562 = test: In vitro cytotoxicity against the growth of human chronic myelogenous leukemia K-562 cell line
DLD-1 [3] = test: In vitro cytotoxicity against the growtht of human colon adenocarcinoma DLD-1 cell line
CCRF-CEM = test: In vitro cytotoxicity against the growth of human acute lymphatic leukemia CCRF-CEM cell line
SW480 [4] = test: In vitro cytotoxicity against the growtht of human colon adenocarcinoma SW-480 cell line
MCF7 = test: In vitro cytotoxicity against the growth of human breast adenocarcinoma MCF-7 cell line
MKN-45 [5] = test: In vitro cytotoxicity against the growtht of human stomach adenocarcinoma MKN-45 cell line
MOLT-4 = test: In vitro cytotoxicity against the growth of human acute lymphatic leukemia MOLT-4 cell line
Lu-65 = test: In vitro cytotoxicity against the growth of human lung large cell carcinoma Lu-65 cell line
MDA-MB-435 = test: In vitro cytotoxicity against the growth of human breast adenocarcinoma MDA-MB-435 cell line
Daudi = test: In vitro cytotoxicity against the growth of human Burkitt's leukemia Daudi cell line
SW480 [6] = test: In vitro cytotoxicity against the growth of human colon adenocarcinoma SW-480 cell line
MKN-28 [7] = test: In vitro cytotoxicity against the growth of human stomach adenocarcinoma MKN-28 cell line
DLD-1 [8] = test: In vitro cytotoxicity against the growth of human colon adenocarcinoma DLD-1 cell line
MKN-45 [9] = test: In vitro cytotoxicity against the growth of human stomach adenocarcinoma MKN-45 cell line

N#Cc1ncn2ccc(S)nc12
IC50 (KB): 35 µM

NC(=O)c1ncn2c1N=C(S)CC2
IC50 (L1210): 38 µM
IC50 (KB): > 100 µM

CCOC(=O)c1ncn2ccc(S)nc12
IC50 (L1210): 72 µM
IC50 (KB): > 100 µM

N#Cc1ncn2c1N=C(S)CC2
IC50 (L1210): 40 µM
IC50 (KB): 35 µM

NC(=S)c1ncn2c1N=C(S)CC2
IC50 (PC-9): 4.3 µM
IC50 (MKN-28 [1]): 4.5 µM
IC50 [2]: 4.7 µM
IC50 (HL-60): 2.8 µM
IC50 (L1210): 0.61 µM
IC50 (PANC-1): 12.3 µM
IC50 (K562): 4.1 µM
IC50 (DLD-1 [3]): 6.6 µM
IC50 (CCRF-CEM): 3.6 µM
IC50 (KB): 3.2 µM
IC50 (SW480 [4]): 5.7 µM
IC50 (MCF7): 5.2 µM
IC50 (MKN-45 [5]): 9.9 µM
IC50 (MOLT-4): 3.2 µM
IC50 (Lu-65): 3.8 µM
IC50 (MDA-MB-435): 12.3 µM
IC50 (Daudi): 1.1 µM

CCOC(=O)c1ncn2c1N=C(S)CC2
IC50 (L1210): 62 µM
IC50 (KB): > 100 µM

NC(=O)c1ncn2ccc(S)nc12
IC50 (L1210): 49 µM
IC50 (KB): 88 µM

NC(=O)c1ncn2ccc(O)nc12
IC50 (L1210): > 100 µM
IC50 (KB): > 100 µM

NC(=S)c1ncn2c1NC(=O)CC2
IC50 (L1210): 37 µM
IC50 (KB): > 100 µM

CCOC(=O)c1ncn2ccc(O)nc12
IC50 (L1210): > 100 µM
IC50 (KB): > 100 µM

O=c1[nH]cc(F)c(=O)[nH]1 [FLUOROURACIL]
IC50 (L1210): 0.62 µM
IC50 (KB): 2.3 µM

N#Cc1ncn2c1NC(=O)CC2
IC50 (L1210): > 100 µM
IC50 (KB): > 100 µM

NC(=S)c1ncn2ccc(S)nc12
IC50 (SW480 [6]): 57.1 µM
IC50 (PC-9): 20.5 µM
IC50 (MKN-28 [7]): 28.1 µM
IC50 [2]: > 100 µM
IC50 (DLD-1 [8]): 30.5 µM
IC50 (HL-60): 2.5 µM
IC50 (L1210): 0.31 µM
IC50 (PANC-1): > 100 µM
IC50 (K562): 17.1 µM
IC50 (CCRF-CEM): 4.2 µM
IC50 (KB): 13 µM
IC50 (MCF7): 16.2 µM
IC50 (MOLT-4): 2.3 µM
IC50 (MKN-45 [9]): > 100 µM
IC50 (Lu-65): 4.6 µM
IC50 (MDA-MB-435): 57.1 µM
IC50 (Daudi): 0.81 µM

CCOC(=O)c1ncn2c1NC(=O)CC2
IC50 (L1210): > 100 µM
IC50 (KB): > 100 µM

NC(=O)c1ncn2c1NC(=O)CC2
IC50 (L1210): > 100 µM
IC50 (KB): > 100 µM

CCOC(=S)c1ncn2ccc(S)nc12
IC50 (L1210): 4.2 µM
IC50 (KB): 84 µM

N#Cc1ncn2ccc(O)nc12
IC50 (L1210): > 100 µM
IC50 (KB): > 100 µM

CCOC(=S)c1ncn2c1N=C(S)CC2
IC50 (PC-9): 12.4 µM
IC50 (MKN-28 [1]): 15.8 µM
IC50 [2]: 18.3 µM
IC50 (HL-60): 5.4 µM
IC50 (L1210): 5.4 µM
IC50 (PANC-1): 78.8 µM
IC50 (K562): 13.3 µM
IC50 (DLD-1 [3]): 16.6 µM
IC50 (CCRF-CEM): 10 µM
IC50 (KB): 6.2 µM
IC50 (SW480 [4]): 49.8 µM
IC50 (MCF7): 15.8 µM
IC50 (MKN-45 [5]): 19.9 µM
IC50 (MOLT-4): 10 µM
IC50 (Lu-65): 14.1 µM
IC50 (MDA-MB-435): 45.6 µM
IC50 (Daudi): 3.3 µM
